TNAP inh hiacc: inhibitors of human TNAP at high phosphate acceptor concentration; P05186; purified TNAP, CDP-star luminescence, 1 M DEA; inhibition, % at 20 µM; actives 0.03% (n = 200,000);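 active = over 50% inhibition of tissue-nonspecific alkaline phosphatase at 20 µM in the single-dose screen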;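 note: plate controls were DMSO wells for no effect and EDTA-quenched wells as full inhibition for full effect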
PERK inh: blocks human PERK kinase. AID 1416. inhibition, % at 5.6 µM. CHO PERK-DD fusion, SEAP luminescence translation reporter. Q9NZJ5. actives 0.17% (n = 220,000);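 active = inhibition above the mean inhibition of all tested compounds plus 3 SD, set separately per screening campaign, cut at about 2.9% in these data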;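 note: PERK kinase domain activated by AP20187 dimerizer at 100 nM; 0% = DMSO with dimerizer and 100% = rapamycin at 8.4 µM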
TNAP act hiacc: TNAP (human) activation, high acceptor; 200,000 tested, under 10 active; AID 1136; P05186; purified TNAP, CDP-star luminescence, 1 M DEA, 30 min; active compounds read high; 0 = EDTA background, 1 = DMSO-only activity; activation factor at 20 µM;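 active = activation factor at least 2 at 20 µM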
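system = human TNAP | amount = enzyme diluted 1/800 final | reagent = 100 µM CDP-star substrate | signal = luminescent substrate turnover signal | dosing = one dose, 20 µM | benchmarks = EDTA negative control, DMSO positive control | measure = activation factor | timing = 30 min reaction, room temperature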
p97 ATPase inh: inhibitors of human p97 ATPase; inhibition, % at 8 µM; actives 0.42% (n = 220,000); P55072; recombinant p97 ATPase, Kinase-Glo ATP luminescence, 3 h; in the data active = inhibition above about 15%;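 note: 0% = DMSO vehicle and 100% = wells lacking enzyme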
Target sequence (P55072 whole entry, looked up): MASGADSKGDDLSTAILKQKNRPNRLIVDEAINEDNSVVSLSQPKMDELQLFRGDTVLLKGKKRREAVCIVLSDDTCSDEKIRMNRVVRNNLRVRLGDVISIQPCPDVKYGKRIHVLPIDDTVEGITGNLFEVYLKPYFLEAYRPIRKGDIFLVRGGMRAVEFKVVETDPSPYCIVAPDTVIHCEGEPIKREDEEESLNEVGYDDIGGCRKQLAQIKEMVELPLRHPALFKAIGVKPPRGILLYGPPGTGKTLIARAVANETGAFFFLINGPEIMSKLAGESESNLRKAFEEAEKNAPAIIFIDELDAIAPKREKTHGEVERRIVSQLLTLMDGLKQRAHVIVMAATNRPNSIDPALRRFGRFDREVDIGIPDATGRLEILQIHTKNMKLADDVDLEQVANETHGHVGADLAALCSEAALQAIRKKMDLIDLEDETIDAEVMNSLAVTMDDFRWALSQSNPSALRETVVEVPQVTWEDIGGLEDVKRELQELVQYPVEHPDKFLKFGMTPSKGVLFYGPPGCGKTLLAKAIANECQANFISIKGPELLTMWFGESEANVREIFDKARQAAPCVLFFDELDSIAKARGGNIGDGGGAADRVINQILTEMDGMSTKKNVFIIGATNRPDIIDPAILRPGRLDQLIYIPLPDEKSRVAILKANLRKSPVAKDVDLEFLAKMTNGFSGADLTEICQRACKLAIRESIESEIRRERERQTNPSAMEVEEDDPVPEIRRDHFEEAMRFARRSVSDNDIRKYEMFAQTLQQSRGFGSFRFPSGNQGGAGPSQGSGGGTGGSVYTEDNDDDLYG
TNAP inh no acc: TNAP (human) inhibition, acceptor-free conditions | purified TNAP, CDP-star luminescence, 30 min | inhibition, % at 20 µM | actives 0.26% (n = 200,000);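 active = tissue-nonspecific alkaline phosphatase inhibition above about 50% at 20 µM in the single-dose screen, limit read from the data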;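 note: 0% = DMSO negative control and 100% = EDTA positive control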
DTT redox prof: compounds producing H2O2 with reducing agent – biochemical, NIH compound library profiling, artefact control for MLSCN library redox annotation, primary screen; AID 878; actives 0.03% (n = 200,000); DTT-dependent redox cycling H2O2, phenol red/HRP absorbance; 100% = 100 µM peroxide control, 0% = buffer; activation, % at 10 µM;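 active = activation of at least 50% relative to the plate's high and low controls in the primary single-dose screen; inactive = activation below 50%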;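 note: compound incubated with DTT at 0.8 mM final as the reducing agent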
The depositor's hits bear a star. This is a sample that favours compounds with a hit; in the whole collection about 0.86% have one here.

Results for O=C(COC(=O)CCC1CCCC1)Nc1ccccc1Sc1ccccc1 ?
TNAP inh hiacc: -3; PERK inh: 2.9*; TNAP act hiacc: 1; p97 ATPase inh: -1; TNAP inh no acc: -4; DTT redox prof: 0

Results for CC1CN(C(=O)Nc2ccccc2)c2ccccc2-[n+]2ccsc21 (stereo not given) ?
TNAP inh hiacc: 1; PERK inh: 0; TNAP act hiacc: 1; p97 ATPase inh: -7; TNAP inh no acc: 72*; DTT redox prof: 0

How did O=C(CSCC(=O)N1CCCCC1)Nc1nc(-c2ccccc2)c(-c2ccccc2)s1 do in these assays?
TNAP inh hiacc: -5; PERK inh: -1; TNAP act hiacc: 1; p97 ATPase inh: 2; TNAP inh no acc: -3; DTT redox prof: 0

Results for O=C(Nn1c(-c2ccc(F)cc2)nc2ccccc2c1=O)C1CCCCC1 ?
TNAP inh hiacc: 1; PERK inh: -2; TNAP act hiacc: 1; p97 ATPase inh: -2; TNAP inh no acc: -2; DTT redox prof: 0

Results for COc1ccc(/C=N/NC(=O)c2cc(-c3cccn3C)n[nH]2)cc1OC ?
TNAP inh hiacc: 3; PERK inh: 1; TNAP act hiacc: 1; p97 ATPase inh: 4; TNAP inh no acc: 94*; DTT redox prof: 0

Results for O=[N+]([O-])c1ccc(CN2CCN(c3ccc4ccccc4n3)CC2)cc1 ?
TNAP inh hiacc: -3; PERK inh: 0; TNAP act hiacc: 1; p97 ATPase inh: -2; TNAP inh no acc: -6; DTT redox prof: -1

Results for O=C1CCCC(=O)N1c1ccc(N2CCOCC2)c([N+](=O)[O-])c1 ?
TNAP inh hiacc: 2; PERK inh: 1; TNAP act hiacc: 1; p97 ATPase inh: 1; TNAP inh no acc: 5; DTT redox prof: 1

Results for C=CCNC(=S)Nc1cccc2ccccc12 ?
TNAP inh hiacc: -1; PERK inh: 3.0*; TNAP act hiacc: 1; p97 ATPase inh: 7; TNAP inh no acc: -3; DTT redox prof: 3

Results for CC(=O)Nc1cn(-c2ccccc2)nc1-c1ccccc1 ?
TNAP inh hiacc: 0; PERK inh: 0; TNAP act hiacc: 1; p97 ATPase inh: 0; TNAP inh no acc: -3; DTT redox prof: -1

Results for CC(C)Oc1ccc(CCC(=O)NNC(=O)CCC(=O)O)cc1 ?
PERK inh: 3.1*; p97 ATPase inh: 4

What do the screens show for `O=C(O)Cn1nc(-c2ccc(F)cc2)oc1=O`?
TNAP inh hiacc: -4; PERK inh: 0; TNAP act hiacc: 1; p97 ATPase inh: 2; TNAP inh no acc: -12; DTT redox prof: 0

Results for NS(=O)(=O)c1cccnc1Nc1cccc(Cl)c1Cl ?
TNAP inh hiacc: 50*; PERK inh: 0; TNAP act hiacc: 0.5; p97 ATPase inh: 1; TNAP inh no acc: 29; DTT redox prof: 0

What do the screens show for `CCOC(=O)CNC(=O)c1cc(-c2ccccn2)nc2c(C)c(Cl)ccc12`?
TNAP inh hiacc: -5; PERK inh: 2; TNAP act hiacc: 1.1; p97 ATPase inh: -1; TNAP inh no acc: -4; DTT redox prof: -1

How did CCn1c(Cc2cccs2)nnc1SCC(=O)NC(C)(C)C do in these assays?
TNAP inh hiacc: -4; PERK inh: -1; TNAP act hiacc: 1; p97 ATPase inh: -3; TNAP inh no acc: -20; DTT redox prof: -2

How did COC1=C(c2ccccc2)C(=O)c2ccccc2C1=O do in these assays?
TNAP inh hiacc: 9; PERK inh: 1; TNAP act hiacc: 0.9; p97 ATPase inh: 4; TNAP inh no acc: 1; DTT redox prof: 0

Results for C=CCNC(=S)NNC(=O)c1cc(O)ccc1O ?
TNAP inh hiacc: 2; PERK inh: 0; TNAP act hiacc: 1; p97 ATPase inh: 2; TNAP inh no acc: 68*; DTT redox prof: 0

Results for CCS(=O)(=O)n1nc(-c2ccc(Cl)cc2)nc1SC ?
TNAP inh hiacc: 0; PERK inh: 1; TNAP act hiacc: 1; p97 ATPase inh: -2; TNAP inh no acc: 61*; DTT redox prof: -8

How did CC(C)Sc1nsc2nc(=O)c(/C=C3\C=Nc4ccccc43)c(N)n12 do in these assays?
TNAP inh hiacc: 31; PERK inh: 1; TNAP act hiacc: 0.7; p97 ATPase inh: 7; TNAP inh no acc: 62*; DTT redox prof: -3

Results for O=C(O)c1ccccc1Nc1cccc(C(F)(F)F)c1 ?
TNAP inh hiacc: -4; PERK inh: 2; TNAP act hiacc: 1; p97 ATPase inh: 15*; TNAP inh no acc: -8; DTT redox prof: 0

How did CC(C)=CCc1c(O)ccc2c1OC(c1ccc(O)c(O)c1)CC2=O (stereo not given) do in these assays?
TNAP inh hiacc: -2; PERK inh: 1; TNAP act hiacc: 1; p97 ATPase inh: 13; TNAP inh no acc: 54*; DTT redox prof: -1

What do the screens show for `COc1cccc(CN2CCNC(=O)C2CC(=O)NCc2cn3cccc(C)c3n2)c1OC` (stereo not given)?
TNAP inh hiacc: -5; PERK inh: 1; TNAP act hiacc: 1; p97 ATPase inh: 5; TNAP inh no acc: -10; DTT redox prof: -1

How did S=c1nc(-c2ccccc2)c(-c2ccccc2)n[nH]1 do in these assays?
PERK inh: 2; p97 ATPase inh: 3

What do the screens show for `CC1(C)CC(=O)c2c(-c3cccs3)n[nH]c2C1`?
TNAP inh hiacc: 8; PERK inh: -1; TNAP act hiacc: 0.9; p97 ATPase inh: -1; TNAP inh no acc: 88*; DTT redox prof: 0

What do the screens show for `COc1cccc(-c2n[nH]c3c2CCC3)c1`?
TNAP inh hiacc: -4; PERK inh: 0; TNAP act hiacc: 1; p97 ATPase inh: 0; TNAP inh no acc: 10; DTT redox prof: 0

Results for Cc1cc(C)c(NC(=O)C(C)(C)C)c(Cl)c1 ?
TNAP inh hiacc: -7; PERK inh: -1; TNAP act hiacc: 1.1; p97 ATPase inh: -3; TNAP inh no acc: -9; DTT redox prof: -3

Results for Cc1ccc(-c2ccc(/C=N/NC(=O)c3ccccc3O)o2)cc1 ?
PERK inh: 3.1*; p97 ATPase inh: 11

How did Cc1cccc(-c2cc3nc(C)cc(NCCCN(C)C)n3n2)c1 do in these assays?
TNAP inh hiacc: -4; PERK inh: -2; TNAP act hiacc: 1; p97 ATPase inh: 10; TNAP inh no acc: 53*; DTT redox prof: 2

How did CCCC1=C(C(=O)OCC)C(c2ccc(OC)c(CSc3ccccn3)c2)C(C#N)=C(N)O1 (stereo not given) do in these assays?
TNAP inh hiacc: -3; PERK inh: -1; TNAP act hiacc: 1; p97 ATPase inh: -5; TNAP inh no acc: -1; DTT redox prof: 0

Source: PubChem BioAssay
